Test results: ChEMBL document CHEMBL1806443, “Novel imidazo[4,5-b]pyridine and triaza-benzo[c]fluorene derivatives: synthesis, antiproliferative activity and DNA binding studies” (Eur J Med Chem, 2011)

How the values were obtained:
SK-BR-3 [1] = assay: Cell cycle arrest in human SKBR3 cells assessed as accumulation at S phase at 5 uM after 48 hrs by propidium iodide staining based flow cytometeric analysis (reference value: 40.6 +/- 4.9%); assay type: functional
SK-BR-3 [2] = assay: Cell cycle arrest in human SKBR3 cells assessed as accumulation at S phase at 50 uM after 24 hrs by propidium iodide staining based flow cytometeric analysis (reference value: 39.9 +/- 1.5%); assay type: functional
SK-BR-3 [3] = assay: Cell cycle arrest in human SKBR3 cells assessed as accumulation at S phase at 10 uM after 24 hrs by propidium iodide staining based flow cytometeric analysis (reference value: 39.9 +/- 1.5%); assay type: functional
SK-BR-3 [4] = assay: Cell cycle arrest in human SKBR3 cells assessed as accumulation at S phase at 5 uM after 24 hrs by propidium iodide staining based flow cytometeric analysis (reference value: 39.9 +/- 1.5%); assay type: functional
SK-BR-3 [5] = assay: Cell cycle arrest in human SKBR3 cells assessed as accumulation at G1 phase at 50 uM after 48 hrs by propidium iodide staining based flow cytometeric analysis (reference value: 24.7 +/- 1.9%); assay type: functional
SK-BR-3 [6] = assay: Cell cycle arrest in human SKBR3 cells assessed as accumulation at G1 phase at 10 uM after 48 hrs by propidium iodide staining based flow cytometeric analysis (reference value: 24.7 +/- 1.9%); assay type: functional
SK-BR-3 [7] = assay: Cell cycle arrest in human SKBR3 cells assessed as accumulation at G1 phase at 5 uM after 48 hrs by propidium iodide staining based flow cytometeric analysis (reference value: 24.7 +/- 1.9%); assay type: functional
SK-BR-3 [8] = assay: Cell cycle arrest in human SKBR3 cells assessed as accumulation at G1 phase at 50 uM after 24 hrs by propidium iodide staining based flow cytometeric analysis (reference value: 39.5 +/- 1.1%); assay type: functional
SK-BR-3 [9] = assay: Cell cycle arrest in human SKBR3 cells assessed as accumulation at G1 phase at 10 uM after 24 hrs by propidium iodide staining based flow cytometeric analysis (reference value: 39.5 +/- 1.1%); assay type: functional
SK-BR-3 [10] = assay: Cell cycle arrest in human SKBR3 cells assessed as accumulation at G1 phase at 5 uM after 24 hrs by propidium iodide staining based flow cytometeric analysis (reference value: 39.5 +/- 1.1%); assay type: functional
SK-BR-3 [11] = assay: Cell cycle arrest in human SKBR3 cells assessed as accumulation at subG1 phase at 50 uM after 48 hrs by propidium iodide staining based flow cytometeric analysis (reference value: 2.1 +/- 0.2%); assay type: functional
SK-BR-3 [12] = assay: Cell cycle arrest in human SKBR3 cells assessed as accumulation at subG1 phase at 10 uM after 48 hrs by propidium iodide staining based flow cytometeric analysis (reference value: 2.1 +/- 0.2%); assay type: functional
SK-BR-3 [13] = assay: Cell cycle arrest in human SKBR3 cells assessed as accumulation at subG1 phase at 5 uM after 48 hrs by propidium iodide staining based flow cytometeric analysis (reference value: 2.1 +/- 0.2%); assay type: functional
SK-BR-3 [14] = assay: Cell cycle arrest in human SKBR3 cells assessed as accumulation at subG1 phase at 50 uM after 24 hrs by propidium iodide staining based flow cytometeric analysis (reference value: 39 +/- 1.1%); assay type: functional
SK-BR-3 [15] = assay: Cell cycle arrest in human SKBR3 cells assessed as accumulation at subG1 phase at 10 uM after 24 hrs by propidium iodide staining based flow cytometeric analysis (reference value: 39 +/- 1.1%); assay type: functional
SK-BR-3 [16] = assay: Cell cycle arrest in human SKBR3 cells assessed as accumulation at subG1 phase at 5 uM after 24 hrs by propidium iodide staining based flow cytometeric analysis (reference value: 39 +/- 1.1%); assay type: functional
WI-38 = assay: Antiproliferative activity against human WI38 cells after 72 hrs by MTT assay; assay type: cell-based; conditions: Homo sapiens, WI-38, 72 h
Method in brief: (§1)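 Monolayer cells in DMEM with 10% FBS, 2 mM L-glutamine, penicillin and streptomycin at 37 °C, 5% CO2. Seeded at 3000-6000 cells/well by doubling time on day 0. Five 10-fold dilutions (0.01–100 µM) were added and incubated 72 h. MTT read-out, converted to percentage growth. IC50 by linear regression between bracketing concentrations. Quadruplicate points, three independent experiments, ANOVA/Tukey p<0.05.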

MIA PaCa-2 = assay: Antiproliferative activity against human MIAPaCa2 cells after 72 hrs by MTT assay; assay type: functional, cell-based; conditions: Homo sapiens, MIA PaCa-2, 72 h; method in brief: as §1
SW-620 = assay: Antiproliferative activity against human SW620 cells after 72 hrs by MTT assay; assay type: functional, cell-based; conditions: Homo sapiens, SW-620, 72 h; method in brief: as §1
HEp-2 = assay: Antiproliferative activity against human Hep2 cells after 72 hrs by MTT assay; assay type: functional, cell-based; conditions: Homo sapiens, HEp-2, 72 h; method in brief: as §1
SK-BR-3 [17] = assay: Antiproliferative activity against human SKBR3 cells after 72 hrs by MTT assay; assay type: functional, cell-based; conditions: Homo sapiens, SK-BR-3, 72 h; method in brief: as §1
MCF7 = assay: Antiproliferative activity against human MCF7 cells after 72 hrs by MTT assay; assay type: functional, cell-based; conditions: Homo sapiens, MCF7, 72 h; method in brief: as §1
HeLa = assay: Antiproliferative activity against human HeLa cells after 72 hrs by MTT assay; assay type: functional, cell-based; conditions: Homo sapiens, HeLa, 72 h; method in brief: as §1
SK-BR-3 [18] = assay: Cell cycle arrest in human SKBR3 cells assessed as accumulation at S phase at 10 uM after 48 hrs by propidium iodide staining based flow cytometeric analysis (reference value: 40.6 +/- 4.9%); assay type: functional
SK-BR-3 [19] = assay: Cell cycle arrest in human SKBR3 cells assessed as accumulation at S phase at 50 uM after 48 hrs by propidium iodide staining based flow cytometeric analysis (reference value: 40.6 +/- 4.9%); assay type: functional
SK-BR-3 [20] = assay: Cell cycle arrest in human SKBR3 cells assessed as accumulation at G2/M phase at 5 uM after 24 hrs by propidium iodide staining based flow cytometeric analysis (reference value: 20.6 +/- 2.1%); assay type: functional
SK-BR-3 [21] = assay: Cell cycle arrest in human SKBR3 cells assessed as accumulation at G2/M phase at 10 uM after 24 hrs by propidium iodide staining based flow cytometeric analysis (reference value: 20.6 +/- 2.1%); assay type: functional
SK-BR-3 [22] = assay: Cell cycle arrest in human SKBR3 cells assessed as accumulation at G2/M phase at 50 uM after 24 hrs by propidium iodide staining based flow cytometeric analysis (reference value: 20.6 +/- 2.1%); assay type: functional
SK-BR-3 [23] = assay: Cell cycle arrest in human SKBR3 cells assessed as accumulation at G2/M phase at 5 uM after 48 hrs by propidium iodide staining based flow cytometeric analysis (reference value: 34.7 +/- 3.3%); assay type: functional
SK-BR-3 [24] = assay: Cell cycle arrest in human SKBR3 cells assessed as accumulation at G2/M phase at 10 uM after 48 hrs by propidium iodide staining based flow cytometeric analysis (reference value: 34.7 +/- 3.3%); assay type: functional
SK-BR-3 [25] = assay: Cell cycle arrest in human SKBR3 cells assessed as accumulation at G2/M phase at 50 uM after 48 hrs by propidium iodide staining based flow cytometeric analysis (reference value: 34.7 +/- 3.3%); assay type: functional

Nc1ccc2c(ccc3nc4ncccc4n32)c1 showed an Activity (SK-BR-3 [1]) of 59.8%, an Activity (SK-BR-3 [2]) of 48.1% and an Activity (SK-BR-3 [3]) of 34.5%. It also gave an Activity (SK-BR-3 [4]) of 35.1%, an Activity (SK-BR-3 [5]) of 19.9% and an Activity (SK-BR-3 [6]) of 20.9%. The Activity (SK-BR-3 [7]) was 24.4%, the Activity (SK-BR-3 [8]) was 33.2% and the Activity (SK-BR-3 [9]) was 39.4%. The Activity (SK-BR-3 [10]) was 47.1%, the Activity (SK-BR-3 [11]) was 3.1% and the Activity (SK-BR-3 [12]) was 5.5%. For the same molecule, the Activity (SK-BR-3 [13]) was 1.9%, the Activity (SK-BR-3 [14]) was 50.2% and the Activity (SK-BR-3 [15]) was 45.8%. The Activity (SK-BR-3 [16]) was 35.7%, the IC50 (WI-38) was > 100 µM and the IC50 (MIA PaCa-2) was 48.2 µM. It also gave an IC50 (SW-620) of 34.8 µM, an IC50 (HEp-2) of 39.2 µM and an IC50 (SK-BR-3 [17]) of 2.94 µM. For the same molecule, the IC50 (MCF7) was 72.4 µM, the IC50 (HeLa) was 43.4 µM and the Activity (SK-BR-3 [18]) was 64.2%. For the same molecule, the Activity (SK-BR-3 [19]) was 47.6%, the Activity (SK-BR-3 [20]) was 17.7% and the Activity (SK-BR-3 [21]) was 26.1%. It also gave an Activity (SK-BR-3 [22]) of 18.7%, an Activity (SK-BR-3 [23]) of 15.8% and an Activity (SK-BR-3 [24]) of 14.8%. For the same molecule, the Activity (SK-BR-3 [25]) was 32.5%.
